What is called GI50 is the concentration giving 50% growth inhibition. The Tmax is the time from dosing to the highest level. As usually defined, the Vdss is a proportionality between amount in the body and measured concentration, not a real space. As usually defined, the Cmax is the peak of the concentration-time curve. What is called AUC is concentration integrated over time. Lower therefore signals low exposure. Usually clearance stands for the rate of elimination divided by the concentration. High values mean efficient removal, low ones inefficient removal. A word on the IC50: it is the concentration that gives 50% inhibition. For orientation: Kd means the concentration at which binding is half-saturated.

Consider 17 compounds from ChEMBL document CHEMBL3779881, “Property Focused Structure-Based Optimization of Small Molecule Inhibitors of the Protein-Protein Interaction between Menin and Mixed Lineage Leukemia (MLL)” (J Med Chem, 2016).

Series [1] can be described thus: Growth inhibition of MLL-AF9 transformed mouse bone marrow cells after 7 days by MTT assay. The conditions noted are these: Bone marrow cell, 168 h. The series is classed as functional. In general terms: Formazan colour is commonly taken as a measure of viable cells.
In series [2] the test system is Mus musculus. Briefly: Half life in C57BL/6 mouse at 15 mg/kg, iv after 24 hrs by LC-MS/MS analysis. The format is ADME, organism-based. The conditions noted are these: in vivo. Put shortly:
(§1)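 Female C57BL/6 mice dosed iv at 15 mg/kg or orally at 30 mg/kg in 25% DMSO/25% PEG-400/50% PBS (v/v). Serial 50 μL blood samples collected over 24 h (8 h in one experiment), spun to plasma; concentrations by validated LC-MS/MS in positive-ion MRM mode; parameters from noncompartmental analysis.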

The subject of series [3] is Mus musculus. Briefly: Half life in C57BL/6 mouse at 30 mg/kg, po after 24 hrs by LC-MS/MS analysis. The format is ADME, organism-based. Particulars: in vivo. Put shortly:
as §1

In series [4] the test system is Bone marrow cell. Briefly: Selectivity index, ratio of GI50 for Hoxa9/Meis1 transformed mouse bone marrow cells to GI50 for MLL-AF9 transformed mouse bone marrow cells. The format is functional.
The subject of series [5] is Mus musculus. Description: Tmax in C57BL/6 mouse plasma at 30 mg/kg, po after 24 hrs by LC-MS/MS analysis. The series is classed as ADME, organism-based. The conditions noted are these: in vivo. Put shortly: as §1
Series [6] deals with Mus musculus. Briefly: Oral bioavailability in C57BL/6 mouse at 30 mg/kg after 24 hrs by LC-MS/MS analysis. The format is ADME, organism-based. Particulars: in vivo. Put shortly:
as §1

The subject of series [7] is Mus musculus. Briefly: Volume of distribution at steady state in C57BL/6 mouse at 15 mg/kg, iv after 24 hrs by LC-MS/MS analysis. The series is classed as ADME, organism-based. The conditions noted are these: in vivo. Summed up: as §1
Series [8] has as its system Mus musculus. Description: Cmax in C57BL/6 mouse plasma at 30 mg/kg, po after 24 hrs by LC-MS/MS analysis. The series is classed as ADME, organism-based. Further details: dose 30 mg/kg, route oral. The conditions noted are these: in vivo. Put shortly:
as §1

The test system of series [9] is Mus musculus. Description: AUC in C57BL/6 mouse at 15 mg/kg, iv after 24 hrs by LC-MS/MS analysis. The series is classed as ADME, organism-based. Further details: dose 15 mg/kg, time < 24 hr, route intravenous. The conditions noted are these: in vivo. Put shortly: as §1
The nature of series [10]: Growth inhibition of Hoxa9/Meis1 transformed mouse bone marrow cells after 7 days by MTT assay. The format is functional. Particulars: Bone marrow cell, 168 h.
A short description of series [11]: Clearance in C57BL/6 mouse at 15 mg/kg, iv after 24 hrs by LC-MS/MS analysis. The conditions noted are these: in vivo. The format is ADME, organism-based. Summed up: as §1
Series [12] in a line: Half life in CD-1 mouse liver microsomes at 1 uM after 3 to 60 mins by LC-MS/MS analysis. The series is classed as ADME. Background: Liver microsomes are a subcellular fraction often used to study metabolism.
In series [13] the test system is Mus musculus. Briefly: AUC in C57BL/6 mouse at 30 mg/kg, po after 24 hrs by LC-MS/MS analysis. Further details: time < 24 hr, dose 30 mg/kg, route oral. Particulars: in vivo. The format is ADME, organism-based. Summed up:
as §1

In series [14] the target is Menin/Histone-lysine N-methyltransferase MLL (Homo sapiens, UniProt O00255). Briefly: Inhibition of menin-MLL interaction (unknown origin) after 1 hr by fluorescence polarization assay. The series is classed as protein assay. A general note: Fluorescence polarisation rises when a labelled molecule tumbles more slowly, as on binding a larger partner.
The target of series [15] is T1, Menin (Homo sapiens, UniProt O00255).
T1 sequence (O00255 whole entry): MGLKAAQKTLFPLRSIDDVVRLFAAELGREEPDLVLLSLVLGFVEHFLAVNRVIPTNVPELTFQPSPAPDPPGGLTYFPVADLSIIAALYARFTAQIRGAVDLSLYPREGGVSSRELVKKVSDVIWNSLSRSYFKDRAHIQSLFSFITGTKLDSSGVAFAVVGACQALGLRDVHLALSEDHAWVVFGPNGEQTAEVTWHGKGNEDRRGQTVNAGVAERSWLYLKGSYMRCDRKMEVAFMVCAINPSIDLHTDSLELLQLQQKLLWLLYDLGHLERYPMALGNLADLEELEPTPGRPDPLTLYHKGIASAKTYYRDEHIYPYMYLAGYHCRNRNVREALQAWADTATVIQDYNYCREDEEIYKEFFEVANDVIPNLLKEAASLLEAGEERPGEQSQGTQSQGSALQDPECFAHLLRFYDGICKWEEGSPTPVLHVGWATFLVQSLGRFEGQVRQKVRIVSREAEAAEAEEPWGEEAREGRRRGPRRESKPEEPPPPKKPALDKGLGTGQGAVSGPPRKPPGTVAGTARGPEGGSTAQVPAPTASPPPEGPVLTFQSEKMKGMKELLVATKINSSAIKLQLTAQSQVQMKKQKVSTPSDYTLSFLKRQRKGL
Briefly: Binding affinity to menin (unknown origin).

Menin/Histone-lysine N-methyltransferase MLL, sequence (Q03164 1-2718 partner limits assumed, one chain of several): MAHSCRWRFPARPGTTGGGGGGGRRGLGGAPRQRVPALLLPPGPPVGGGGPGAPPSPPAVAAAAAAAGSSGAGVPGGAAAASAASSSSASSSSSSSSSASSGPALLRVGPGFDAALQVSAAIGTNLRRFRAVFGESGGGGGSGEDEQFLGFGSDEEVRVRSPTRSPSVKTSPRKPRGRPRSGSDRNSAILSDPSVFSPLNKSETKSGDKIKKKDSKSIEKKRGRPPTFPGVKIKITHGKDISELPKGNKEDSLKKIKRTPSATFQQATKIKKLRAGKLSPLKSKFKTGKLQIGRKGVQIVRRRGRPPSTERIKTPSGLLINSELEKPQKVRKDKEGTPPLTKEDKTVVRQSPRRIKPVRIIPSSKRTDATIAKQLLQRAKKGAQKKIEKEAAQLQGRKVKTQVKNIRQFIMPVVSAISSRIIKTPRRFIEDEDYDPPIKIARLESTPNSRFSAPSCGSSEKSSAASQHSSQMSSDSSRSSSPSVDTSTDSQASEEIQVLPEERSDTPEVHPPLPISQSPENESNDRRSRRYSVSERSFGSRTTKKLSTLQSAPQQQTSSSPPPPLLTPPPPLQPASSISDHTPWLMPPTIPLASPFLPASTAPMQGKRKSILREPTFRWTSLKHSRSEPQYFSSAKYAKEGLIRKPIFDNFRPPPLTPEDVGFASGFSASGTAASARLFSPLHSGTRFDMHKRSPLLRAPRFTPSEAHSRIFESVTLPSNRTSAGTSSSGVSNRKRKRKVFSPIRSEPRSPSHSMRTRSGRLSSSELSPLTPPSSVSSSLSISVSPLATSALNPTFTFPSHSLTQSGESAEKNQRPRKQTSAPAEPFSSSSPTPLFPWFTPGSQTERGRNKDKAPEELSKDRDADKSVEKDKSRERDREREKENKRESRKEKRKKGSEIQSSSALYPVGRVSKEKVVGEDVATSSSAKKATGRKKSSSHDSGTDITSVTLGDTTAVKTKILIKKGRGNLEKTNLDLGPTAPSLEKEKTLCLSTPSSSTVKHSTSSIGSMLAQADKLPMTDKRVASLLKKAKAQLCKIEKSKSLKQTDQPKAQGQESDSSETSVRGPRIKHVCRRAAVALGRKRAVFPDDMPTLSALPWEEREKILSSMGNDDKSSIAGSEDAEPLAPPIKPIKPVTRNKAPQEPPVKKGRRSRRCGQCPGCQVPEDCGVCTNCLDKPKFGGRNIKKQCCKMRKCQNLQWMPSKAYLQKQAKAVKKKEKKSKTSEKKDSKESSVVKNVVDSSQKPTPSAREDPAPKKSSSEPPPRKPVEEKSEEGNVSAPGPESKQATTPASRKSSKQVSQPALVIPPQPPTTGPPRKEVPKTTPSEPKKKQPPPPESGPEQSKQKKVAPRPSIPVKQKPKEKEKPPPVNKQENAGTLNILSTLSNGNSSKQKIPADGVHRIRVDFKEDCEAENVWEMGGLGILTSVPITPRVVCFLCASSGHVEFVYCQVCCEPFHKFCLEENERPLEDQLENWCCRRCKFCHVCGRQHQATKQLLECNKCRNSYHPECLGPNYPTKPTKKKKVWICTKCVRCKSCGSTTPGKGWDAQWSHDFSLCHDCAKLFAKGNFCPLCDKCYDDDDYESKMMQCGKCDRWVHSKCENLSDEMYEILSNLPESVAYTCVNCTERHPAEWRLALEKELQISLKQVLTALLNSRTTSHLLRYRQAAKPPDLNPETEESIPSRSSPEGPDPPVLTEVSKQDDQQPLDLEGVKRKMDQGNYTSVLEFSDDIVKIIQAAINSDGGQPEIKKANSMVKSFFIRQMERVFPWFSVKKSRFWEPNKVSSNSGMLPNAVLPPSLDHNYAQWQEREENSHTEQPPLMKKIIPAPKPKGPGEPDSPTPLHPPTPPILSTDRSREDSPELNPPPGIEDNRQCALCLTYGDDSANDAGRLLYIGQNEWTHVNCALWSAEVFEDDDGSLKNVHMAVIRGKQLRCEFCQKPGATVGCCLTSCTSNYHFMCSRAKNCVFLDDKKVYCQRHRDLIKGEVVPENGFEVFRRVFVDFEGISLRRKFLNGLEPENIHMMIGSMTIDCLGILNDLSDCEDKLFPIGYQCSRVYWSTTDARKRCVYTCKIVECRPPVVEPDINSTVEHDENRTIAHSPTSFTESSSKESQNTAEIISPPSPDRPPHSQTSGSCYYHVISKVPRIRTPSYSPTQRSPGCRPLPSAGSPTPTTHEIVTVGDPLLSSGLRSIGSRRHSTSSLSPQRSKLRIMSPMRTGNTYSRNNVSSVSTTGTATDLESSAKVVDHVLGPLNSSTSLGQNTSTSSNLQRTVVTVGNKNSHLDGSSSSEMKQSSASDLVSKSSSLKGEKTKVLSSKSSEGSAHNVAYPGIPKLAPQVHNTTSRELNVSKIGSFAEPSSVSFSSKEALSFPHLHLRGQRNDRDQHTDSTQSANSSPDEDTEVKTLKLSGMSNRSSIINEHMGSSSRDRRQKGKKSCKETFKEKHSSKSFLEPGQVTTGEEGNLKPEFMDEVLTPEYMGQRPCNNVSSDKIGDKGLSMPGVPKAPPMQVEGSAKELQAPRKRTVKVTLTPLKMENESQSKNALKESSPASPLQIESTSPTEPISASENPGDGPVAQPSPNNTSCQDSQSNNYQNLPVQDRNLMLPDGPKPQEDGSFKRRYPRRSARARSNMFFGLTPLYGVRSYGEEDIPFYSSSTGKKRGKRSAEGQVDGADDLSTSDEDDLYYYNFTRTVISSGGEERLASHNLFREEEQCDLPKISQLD
Menin/Histone-lysine N-methyltransferase MLL, sequence (Q03164 2719-3969 partner limits assumed, one chain of several): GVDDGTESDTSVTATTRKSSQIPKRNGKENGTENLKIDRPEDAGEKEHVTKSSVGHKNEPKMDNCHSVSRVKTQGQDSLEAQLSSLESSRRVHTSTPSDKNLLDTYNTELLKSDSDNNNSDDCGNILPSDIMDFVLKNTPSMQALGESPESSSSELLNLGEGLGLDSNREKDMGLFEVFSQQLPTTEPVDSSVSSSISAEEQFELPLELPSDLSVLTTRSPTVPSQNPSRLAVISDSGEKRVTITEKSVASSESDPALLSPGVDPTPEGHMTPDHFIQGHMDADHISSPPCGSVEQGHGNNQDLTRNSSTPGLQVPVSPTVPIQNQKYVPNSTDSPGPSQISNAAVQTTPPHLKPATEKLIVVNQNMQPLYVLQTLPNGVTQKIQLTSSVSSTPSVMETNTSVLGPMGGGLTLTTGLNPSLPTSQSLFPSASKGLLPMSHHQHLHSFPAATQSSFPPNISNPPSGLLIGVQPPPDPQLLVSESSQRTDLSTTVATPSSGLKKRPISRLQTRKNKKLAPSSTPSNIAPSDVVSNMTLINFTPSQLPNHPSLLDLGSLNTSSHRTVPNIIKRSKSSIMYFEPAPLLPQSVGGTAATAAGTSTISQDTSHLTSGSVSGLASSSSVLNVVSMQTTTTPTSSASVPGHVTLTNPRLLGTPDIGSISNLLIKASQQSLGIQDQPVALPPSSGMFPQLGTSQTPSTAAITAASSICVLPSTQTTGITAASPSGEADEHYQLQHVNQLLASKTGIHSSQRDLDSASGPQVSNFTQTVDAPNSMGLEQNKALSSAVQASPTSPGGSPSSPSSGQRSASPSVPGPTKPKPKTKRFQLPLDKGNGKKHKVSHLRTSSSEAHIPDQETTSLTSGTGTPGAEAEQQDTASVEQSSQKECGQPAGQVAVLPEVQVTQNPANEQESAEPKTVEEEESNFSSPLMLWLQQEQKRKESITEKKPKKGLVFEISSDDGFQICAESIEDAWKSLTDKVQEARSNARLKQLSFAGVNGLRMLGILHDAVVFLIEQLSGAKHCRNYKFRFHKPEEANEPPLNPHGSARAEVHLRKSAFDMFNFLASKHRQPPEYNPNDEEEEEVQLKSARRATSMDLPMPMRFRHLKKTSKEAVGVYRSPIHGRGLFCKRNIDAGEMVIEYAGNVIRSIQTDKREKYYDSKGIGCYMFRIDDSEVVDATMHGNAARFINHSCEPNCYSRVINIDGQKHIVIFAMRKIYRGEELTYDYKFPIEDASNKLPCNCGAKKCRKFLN

Consider `COc1cc2[nH]c(C#N)cc2c(C)c1CN1CCC(Nc2ncnc3sc(CC(F)(F)F)cc23)CC1`, for which the GI50 in series [1] worked out at 100 nM; in series [10] it was 11000 nM. The values for the t1/2 in series [2], in [3] and in series [12] were 108 min, 120 min and 39 min, respectively. Further, in series [4], the RatioGI50 was 110. For the same compound, the Tmax in series [5] is 30 min. The compound also registered a F in series [6] of 46%. The Vdss in [7] is 3.698 L/kg. The Cmax in [8] is 2113 ng/mL. Further, the AUC in series [9] is 9397 ng·h/mL; in series [13] it was 8717 ng·h/mL. This compound had a clearance in series [11] of 26.6 mL/min/kg. Moreover, 40 nM corresponded to half-maximal inhibition in series [14] (IC50).
Regarding `N#Cc1cc2cc(CN3CCC(Nc4ncnc5sc(CC(F)(F)F)cc45)CC3)c(O)cc2[nH]1`, the figures for the GI50 in series [1] and in series [10] were 180 nM and more than 10000 nM, respectively. Also, in series [4], the RatioGI50 is more than 56. In series [12], the t1/2 is 6.6 min. The compound further had an IC50 in series [14] of 20 nM.
Take `N#Cc1cc2cc(CN3CCC(Nc4ncnc5sc(CC(F)(F)F)cc45)CC3)ccc2[nH]1`: the GI50 in series [1] was 550 nM; in series [10] it was 3000 nM. In addition, the results for the t1/2 in series [2], in [3] and in series [12] were 186 min, 186 min and 6.8 min, respectively. In [4], the RatioGI50 was determined as 5.5. The Tmax in series [5] was found to be 60 min. This compound had a F in [6] of 57%. In addition, the Vdss in series [7] was determined as 6.516 L/kg. The same compound came in with a Cmax in series [8] of 1516 ng/mL. The results for the AUC in [9] and in series [13] were 6576 ng·h/mL and 7509 ng·h/mL, respectively. In series [11], the clearance came out at 38.1 mL/min/kg. The compound also returned an IC50 in series [14] of 31 nM. Further, the Kd in series [15] amounted to 23.6 nM.
In the case of `COc1cc2c(cc1CN1CCC(Nc3ncnc4sc(CC(F)(F)F)cc34)CC1)cc(C#N)n2Cc1cn[nH]c1`, the results for the GI50 in [1] and in [10] were 290 nM and 6700 nM, respectively. Moreover, in series [4], the RatioGI50 is 23. The compound also came in with a t1/2 in [12] of 35 min. Also, the IC50 in [14] was found to be 24 nM.
The matching figures for `Cc1c(CN2CCC(Nc3ncnc4sc(CC(F)(F)F)cc34)CC2)c(O)cc2c1cc(C#N)n2CCO`: 400 nM, 10000 nM, 25, 11 min and 27 nM.
The matching figures for `COc1cc2c(cc(C#N)n2CC(N)=O)c(C)c1CN1CCC(Nc2ncnc3sc(CC(F)(F)F)cc23)CC1`: 420 nM, more than 25000 nM, more than 60, more than 60 min and 37 nM.
The matching figures for `N#Cc1cc2cc(CN3CCC(Nc4ncnc5sc(CC(F)(F)F)cc45)CC3)c(F)cc2[nH]1`: 3000 nM, more than 12000 nM, more than 4, 9 min and 109 nM.
On to `Cc1c(CN2CCC(Nc3ncnc4sc(CC(F)(F)F)cc34)CC2)ccc2c1cc(C#N)n2Cc1c[nH]nn1`, for which the GI50 was determined as 250 nM in [1] and 8000 nM in series [10]. Besides, the RatioGI50 in series [4] is 32. The t1/2 in series [12] is recorded as 59 min. Moreover, the IC50 in series [14] is 23 nM.
In the case of `Cc1c(CN2CCC(Nc3ncnc4sc(CC(F)(F)F)cc34)CC2)ccc2c1cc(C#N)n2CCO`, the GI50 in series [1] was found to be 440 nM; in [10] it was 5600 nM. Besides, the RatioGI50 in [4] came out at 13. This compound yielded a t1/2 in series [12] of 23 min. This compound registered a 50% inhibitory concentration (IC50) in [14] of 44 nM.
The matching figures for `COc1cc2c(cc(C#N)n2Cc2c[nH]nn2)c(C)c1CN1CCC(Nc2ncnc3sc(CC(F)(F)F)cc23)CC1`: 410 nM, 9000 nM, 22, 32 min and 16 nM.
For the compound `Cc1c(CN2CCC(Nc3ncnc4sc(CC(F)(F)F)cc34)CC2)c(O)cc2[nH]c(C#N)cc12`, the GI50 was determined as 220 nM in series [1] and 12000 nM in series [10]. Besides, the t1/2 in [2] worked out at 102 min; in [3], 240 min; in series [12], 56 min. The RatioGI50 in series [4] is recorded as 55. Moreover, the Tmax in series [5] is 120 min. Also, the F in [6] was found to be 34%. The Vdss in [7] stood at 4.454 L/kg. Besides, the Cmax in series [8] was found to be 649 ng/mL. Further, the AUC amounted to 5666 ng·h/mL in series [9] and 3846 ng·h/mL in [13]. The compound further registered a clearance in series [11] of 44.1 mL/min/kg. Also, in [14], the IC50 turned out to be 27 nM.
Turning to `CCOc1cc2[nH]c(C#N)cc2cc1CN1CCC(Nc2ncnc3sc(CC(F)(F)F)cc23)CC1`, the GI50 in [1] stood at 450 nM; in [10] it was 5300 nM. In addition, the RatioGI50 in series [4] is 12. For the same compound, the t1/2 in series [12] is listed as 11 min. This compound also yielded an IC50 in [14] of 47 nM.
For the compound `CO[C@@H](CO)Cn1c(C#N)cc2cc(CN3CCC(Nc4ncnc5sc(CC(F)(F)F)cc45)CC3)ccc21`, the GI50 came out at 360 nM in series [1] and 9700 nM in series [10]. The RatioGI50 in series [4] came to 27. The t1/2 in series [12] is given as less than 3 min. The same compound had an IC50 in series [14] of 40 nM.
The matching figures for `CC(C)OC(CO)Cn1c(C#N)cc2cc(CN3CCC(Nc4ncnc5sc(CC(F)(F)F)cc45)CC3)ccc21` (stereo not drawn): 180 nM, 3500 nM, 19, less than 3 min and 23 nM.
The matching figures for `Cc1c(CN2CCC(Nc3ncnc4sc(CC(F)(F)F)cc34)CC2)ccc2c1cc(C#N)n2CC(N)=O`: 470 nM, more than 25000 nM, more than 53, 59 min and 27 nM.
The matching figures for `N#Cc1cc2cc(CN3CCC(Nc4ncnc5sc(CC(F)(F)F)cc45)CC3)ccc2n1CC(O)CO` (racemic): 3400 nM, more than 12000 nM, more than 3.5, more than 60 min and 37 nM.
`N#Cc1cc2c(Cl)c(CN3CCC(Nc4ncnc5sc(CC(F)(F)F)cc45)CC3)ccc2[nH]1`: the GI50 in [1] is 1100 nM; in series [10], 11000 nM. In addition, the RatioGI50 in series [4] is listed as 10. Also, the t1/2 in series [12] stood at 28 min. It took 22 nM to reach half-maximal inhibition in series [14] (IC50).
